For series [1], the system named is Plasmodium falciparum. Nature of the series: ST_JUDE: Cytotoxicity against Plasmodium falciparum Dd2. The format is functional, organism-based.
The next series has as its system Leishmania major. Description: ST_JUDE: Cytotoxicity using Alamar Blue to measure viability of Leishmania major. In kind it is functional, organism-based. In outline: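 L. major promastigotes; drug susceptibility read with Alamar Blue.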
In series [2] the test system is Plasmodium falciparum. Nature of the series: ST_JUDE: Plasmodium falciparum K1 EC50 (uM) as measured by SYBR green dye. In kind it is functional, organism-based.
Series [3] in a line: ST_JUDE: Cytotoxicity using luciferase to measure ATP as an indicator of the viability of human epithelial embryonic kidney cells (HEK293). The format is toxicity, cell-based.
Series [4] concerns Plasmodium falciparum. Nature of the series: ST_JUDE: Plasmodium falciparum 3D7 EC50 (uM) as measured by SYBR green dye. In kind it is functional, organism-based.
A further series deals with Toxoplasma gondii. Description: ST_JUDE: Growth inhibition of to Toxoplasma gondii, in human U-2OS cells, as measured by luciferase. In kind it is functional, organism-based. The settings on record: RH, U2OS. In outline: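 T. gondii parasites engineered to express luciferase; drug sensitivity read by luminescence.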
Series [5] has as its system Plasmodium falciparum. Description: ST_JUDE: Cytotoxicity against Plasmodium falciparum K1. The format is functional, organism-based. In outline:
(§1)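 Asexual P. falciparum grown in human erythrocytes, exposed to compounds for 72 h, and growth read as the DNA quantity in treated versus control cultures. Dose-response run at 12 concentrations from 10 μM to 5 nM.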

Series [6] deals with Plasmodium falciparum. Description: ST_JUDE: Cytotoxicity against Plasmodium falciparum W2. The format is functional, organism-based.
For series [7], the system named is Plasmodium falciparum. Description: ST_JUDE: Cytotoxicity against Plasmodium falciparum V1/S. In kind it is functional, organism-based.
Series [8] in a line: ST_JUDE: Cytotoxicity using luciferase to measure ATP as an indicator of the viability of human epithelial hepatocellular carcinoma cells (HepG2). The format is toxicity, cell-based.
Series [9] relates to Plasmodium falciparum. Description: ST_JUDE: Cytotoxicity against Plasmodium falciparum SB-A6. The format is functional, organism-based.
A short description of series [10]: ST_JUDE: Cytotoxicity using luciferase to measure ATP as an indicator of the viability of human Burkitt''s lymphoma lymphoblast cells (Raji). The format is toxicity, cell-based.
Series [11] deals with Plasmodium falciparum. Nature of the series: ST_JUDE: Cytotoxicity against Plasmodium falciparum 3D7. The format is functional, organism-based. In short, it runs like this:
as §1

Series [12] can be described thus: ST_JUDE: Cytotoxicity using luciferase to measure ATP as an indicator of the viability of human foreskin fibroblast cells (BJ). The format is toxicity, cell-based.
A further series concerns Trypanosoma brucei. Nature of the series: ST_JUDE: Cytotoxicity using luciferase to measure ATP as an indicator of the viability of Trypanosoma brucei. The format is functional, organism-based.
For series [13], the system named is Plasmodium falciparum. Description: ST_JUDE: Cytotoxicity against Plasmodium falciparum D10 transfected with yeast DHOD. The format is functional, organism-based.

SMILES strings stand for the structures.

Turning to `CCN1/C(=C/c2cccc[n+]2C)C=Cc2cc(C)ccc21`, the EC50 (in general, the concentration at which the effect is half-maximal) in the series on Plasmodium falciparum [1] was 1.7 µM; in the series with Leishmania major, 0.107 µM; with Plasmodium falciparum [2] it was 0.325 µM; in series [3], above 32.2 µM; in the series with Plasmodium falciparum [4] it was 0.439 µM; in the series with Toxoplasma gondii it was above 17.6 µM. Also, the concentration giving a half-maximal response (EC50) in the series with Plasmodium falciparum [5] was 1.89 µM; in the series on Plasmodium falciparum [6], above 8.27 µM; with Plasmodium falciparum [7], above 8.27 µM; in series [8], above 32.2 µM; in the series with Plasmodium falciparum [9] it was 2.05 µM; in series [10] it was above 32.2 µM. Besides, the EC50 in the series on Plasmodium falciparum [11] is 1.5 µM; in series [12] it was above 32.2 µM; in the series with Trypanosoma brucei it was 7.21 µM; in the series on Plasmodium falciparum [13], 1.54 µM.
On to `OC(CNC1CCCCC1)Cn1c2ccc(Cl)cc2c2cc(Cl)ccc21` (centres undefined), for which the EC50 in the series on Plasmodium falciparum [1] was 0.132 µM; with Leishmania major, above 16.6 µM; with Plasmodium falciparum [2], 0.172 µM; in series [3], above 38.8 µM; in the series on Plasmodium falciparum [4], 0.388 µM; in the series on Toxoplasma gondii it was above 21.3 µM. For the same compound, the EC50 in the series with Plasmodium falciparum [5] was 0.348 µM; with Plasmodium falciparum [6], 0.177 µM; in the series on Plasmodium falciparum [7], 0.975 µM; in series [8], 17.2 µM; with Plasmodium falciparum [9], 1.05 µM; in series [10], above 38.8 µM. Besides, the concentration for a half-maximal effect (EC50) is 1.39 µM in the series with Plasmodium falciparum [11], above 38.8 µM in [12], 1.97 µM in the series on Trypanosoma brucei and 0.916 µM with Plasmodium falciparum [13].
As to `Cc1cccc(CN2CCC(CNC(=S)Nc3ccc4nc(N5CCN(C)CC5)cc(C)c4c3)CC2)c1`, the EC50 with Plasmodium falciparum [1] was 0.506 µM; with Leishmania major it was above 18.1 µM; with Plasmodium falciparum [2] it was 1.25 µM; in series [3] it was 13.6 µM; in the series on Plasmodium falciparum [4], 0.395 µM; with Toxoplasma gondii, above 23.2 µM. Further, the EC50 with Plasmodium falciparum [5] is 0.995 µM; in the series on Plasmodium falciparum [6], 2.23 µM; in the series on Plasmodium falciparum [7] it was 1.99 µM; in [8] it was 6.04 µM; with Plasmodium falciparum [9], 0.708 µM; in series [10], 22.6 µM. The EC50 stood at 1.14 µM with Plasmodium falciparum [11], 9.56 µM in [12], 4.8 µM in the series on Trypanosoma brucei and 1.05 µM in the series on Plasmodium falciparum [13].
As for `Fc1ccc(Nc2nc(NCc3ccccc3)c3ccccc3n2)cc1`, the EC50 with Plasmodium falciparum [1] was 0.644 µM; in the series on Leishmania major, 0.0024 µM; in the series with Plasmodium falciparum [2], 0.781 µM; in [3], 16.8 µM; in the series with Plasmodium falciparum [4] it was 0.901 µM; with Toxoplasma gondii, above 22.3 µM. In addition, the EC50 with Plasmodium falciparum [5] is 0.962 µM; in the series on Plasmodium falciparum [6], 3.54 µM; in the series with Plasmodium falciparum [7], 2.58 µM; in series [8], 6.78 µM; in the series on Plasmodium falciparum [9] it was 0.321 µM; in series [10], 13.7 µM. For the same compound, the EC50 amounted to 0.626 µM with Plasmodium falciparum [11], 15.2 µM in series [12], 7.89 µM in the series on Trypanosoma brucei and 0.868 µM in the series with Plasmodium falciparum [13].
Turning to `COCCO/C(O)=C1\C(C)=NC2=C(C(=O)CC(c3ccc(OC)c(OC)c3)C2)C1c1ccc(F)cc1` (centres undefined), the EC50 with Plasmodium falciparum [1] was 0.526 µM; in the series on Leishmania major, above 18.2 µM; in the series on Plasmodium falciparum [2] it was 0.0946 µM; in [3] it was above 42.4 µM; with Plasmodium falciparum [4], 0.253 µM; in the series with Toxoplasma gondii, above 23.2 µM. For the same compound, the EC50 in the series with Plasmodium falciparum [5] was 0.517 µM; in the series with Plasmodium falciparum [6] it was 0.47 µM; in the series on Plasmodium falciparum [7], 1.62 µM; in series [8], above 42.4 µM; in the series on Plasmodium falciparum [9] it was 2.67 µM; in series [10], above 42.4 µM. Besides, the EC50 in the series with Plasmodium falciparum [11] is 0.74 µM; in series [12], above 42.4 µM; with Trypanosoma brucei, 17.4 µM; in the series on Plasmodium falciparum [13], 2.99 µM.
Consider `CCCO/C(O)=C1\C(C)=NC2=C(C(=O)CC(c3ccc(OC)c(OC)c3)C2)C1c1ccccc1OC` (centres undefined), for which the EC50 in the series on Plasmodium falciparum [1] was 0.416 µM; with Leishmania major, above 20.1 µM; with Plasmodium falciparum [2] it was 0.125 µM; in [3], above 47 µM; with Plasmodium falciparum [4] it was 0.276 µM; in the series with Toxoplasma gondii, 16.1 µM. Also, the EC50 in the series with Plasmodium falciparum [5] was 0.328 µM; in the series with Plasmodium falciparum [6], 0.29 µM; with Plasmodium falciparum [7], 0.392 µM; in series [8] it was above 47 µM; with Plasmodium falciparum [9], 0.288 µM; in series [10], above 47 µM. For the same compound, the EC50 was 0.385 µM in the series with Plasmodium falciparum [11], above 47 µM in [12], 10.4 µM in the series with Trypanosoma brucei and 0.414 µM with Plasmodium falciparum [13].
As for `COc1ccc(C2CC(=O)NC3=C2C(=O)CC(c2ccc(F)cc2)C3)cc1OC` (centres undefined), the EC50 in the series with Plasmodium falciparum [1] was 1.13 µM; in the series on Leishmania major it was above 17.7 µM; in the series on Plasmodium falciparum [2] it was 1.07 µM; in series [3], above 41.4 µM; in the series on Plasmodium falciparum [4] it was 0.661 µM; in the series on Toxoplasma gondii, above 22.7 µM. For the same compound, the EC50 in the series with Plasmodium falciparum [5] was 1.19 µM; in the series with Plasmodium falciparum [6], 1.49 µM; in the series with Plasmodium falciparum [7], 1.99 µM; in [8], above 41.4 µM; with Plasmodium falciparum [9], 2.09 µM; in series [10] it was above 41.4 µM. The EC50 was 1.44 µM with Plasmodium falciparum [11], above 41.4 µM in series [12], above 39.7 µM in the series on Trypanosoma brucei and 1.85 µM in the series with Plasmodium falciparum [13].
Take `CCOc1ccc2nc(C)cc(Nc3ccc(Cl)cc3)c2c1`: the EC50 with Plasmodium falciparum [1] was 0.577 µM; in the series with Leishmania major it was 0.379 µM; with Plasmodium falciparum [2], 1.34 µM; in [3] it was 21.2 µM; in the series with Plasmodium falciparum [4], 0.444 µM; with Toxoplasma gondii, above 21.7 µM. Also, the EC50 with Plasmodium falciparum [5] came out at 4.08 µM; in the series on Plasmodium falciparum [6] it was 0.755 µM; in the series on Plasmodium falciparum [7] it was 2.77 µM; in series [8], 7.26 µM; in the series on Plasmodium falciparum [9] it was 0.295 µM; in series [10], 19.8 µM. For the same compound, the EC50 with Plasmodium falciparum [11] is 1.07 µM; in series [12], 8.78 µM; in the series on Trypanosoma brucei, 8.1 µM; in the series on Plasmodium falciparum [13], 0.536 µM.
Regarding `Cc1ccccc1/N=C1\C=C(NS(=O)(=O)c2ccc(F)cc2)c2ccccc2C1=O`, the EC50 in the series on Plasmodium falciparum [1] is 0.435 µM; in the series on Leishmania major, above 14.9 µM; in the series with Plasmodium falciparum [2], 0.182 µM; in series [3] it was 6.29 µM; with Plasmodium falciparum [4], 0.497 µM; with Toxoplasma gondii, above 19.1 µM. The EC50 is 0.0981 µM in the series with Plasmodium falciparum [5]; 0.216 µM in the series with Plasmodium falciparum [6]; 0.114 µM in the series on Plasmodium falciparum [7]; 6.13 µM in series [8]; 0.303 µM with Plasmodium falciparum [9]; 3.14 µM in [10]. For the same compound, the concentration for a half-maximal effect (EC50) in the series with Plasmodium falciparum [11] was 0.221 µM; in series [12], 5.88 µM; in the series with Trypanosoma brucei it was 0.946 µM; with Plasmodium falciparum [13] it was 0.161 µM.
